# Measured values published in ChEMBL document CHEMBL1126312, “Synthesis and evaluation of 3-substituted 17-methylmorphinan analogs as potential anticonvulsant agents” (J Med Chem, 1992).
# Calls of active or inactive are those of the source. The rule behind the calls is not given here.
# Assays:
# [1] = target: Glutamate [NMDA] receptor; test: (§1) Binding affinity against dextromethorpin binding site associated with N-methyl-D-aspartate glutamate receptor from guinea pig mitochondrial pellet P2 determined using [3H]1 as radioligand.; type: protein-complex assay, Cavia porcellus
# How it was run: (§2)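 Guinea pig brain crude mitochondrial P2 fraction (11500g pellet, De Robertis-based) was used in Tris-HCl pH 7.4. [3H]dextromethorphan at 5 nM final was incubated with ~0.3 mg tissue for 20 min at 23 °C, with displacer at 10^-9–10^-5 M. Nonspecific binding was defined with 100 µM unlabelled ligand. Samples were filtered on GF/B and counted by scintillation.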
# [2] = target: T1, Glutamate NMDA receptor (Rattus norvegicus) (UniProt P35439+Q00959+Q00960+Q00961+Q62645+Q8VHN2+Q9R1M7); test: (§3) Binding affinity against PCP binding site associated with N-methyl-D-aspartate glutamate receptor from rat synaptic plasma membrane(SPM) determined using [3H]TCP as radioligand.
# How it was run: (§4)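 Crude rat brain synaptic plasma membranes (cerebellum removed, extensively washed) were used in 5 mM Tris-HCl pH 7.4. [3H]TCP at 5 nM final was incubated with ~0.2 mg membranes for 60 min at 23 °C. Nonspecific binding was defined with cold phencyclidine. Samples were filtered on GF/B pre-soaked in 0.5% PEI, washed with 5 mM Tris pH 7.7 and counted.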
# Glutamate NMDA receptor [3] = test: Binding affinity against dextromethorpin binding site of N-methyl-D-aspartate glutamate receptor from rat brain using [3H]1
# How it was run: (§5)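 Rat brain membranes were the 100000g pellet of the 1000g supernatant, in 50 mM Tris-HCl pH 7.4. [3H]dextromethorphan (5 nM final) was incubated with ~0.3 mg membranes for 20 min at 23 °C, with displacer at 10^-9–10^-5 M. Nonspecific binding was defined with 100 µM unlabelled ligand. Samples were filtered on GF/B in cold Tris/choline chloride/Triton wash and counted by scintillation.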
# [4] = target: Glutamate [NMDA] receptor; test: Inhibition of [3H]1 binding to dextromethorpin binding site of guinea pig microsomal pellet P3 N-methyl-D-aspartate glutamate receptor; set-up: species or system Cavia porcellus
# How it was run: (§6)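 Guinea pig brain microsomal P3 fraction (100000g, 60 min pellet) was used in Tris-HCl pH 7.4. [3H]dextromethorphan at 5 nM final was incubated with ~0.5 mg tissue for 20 min at 23 °C, with displacer at 10^-9–10^-5 M. Nonspecific binding was defined with 100 µM unlabelled ligand. Samples were filtered on GF/B in cold Tris/choline chloride/Triton buffer and counted.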
# Glutamate NMDA receptor [5] = test: Binding affinity against glycine binding site of N-methyl-D-aspartate glutamate receptor from rat synaptic plasma membrane(SPM) using [3H]glycine; NA = No effect
# Rattus norvegicus [6] = test: Anticonvulsant activity in rat supramaximal electroshock (MES) test expressed as % rats protected at a dose of 25-50 mg/kg.; type: functional
# How it was run: (§7)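 Rats were given the compound sc in freshly diluted normal saline (DMSO or HCl-assisted dissolution for some compounds) at 1-2 mL/kg. Vehicle-injected controls were run. Rats were tested at 30 min after injection. The read-out is the % of rats protected from convulsion in the MES test at the stated doses, with n = 10 rats.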
# Glutamate NMDA receptor [7] = test: as §3; how it was run: as §4
# [8] = target: T1, Glutamate NMDA receptor (Rattus norvegicus); test: Binding affinity against dextromethorpin binding site associated with N-methyl-D-aspartate glutamate receptor from rat brain determined using [3H]1 as radioligand.; settings: concentration not given here; how it was run: as §5
# Rattus norvegicus [9] = test: Anticonvulsant activity in rat supramaximal electroshock (MES) test within a dose range of 15-60 mg/kg.; type: functional
# How it was run: (§8)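 The compound was given sc in freshly diluted normal saline at 1-2 mL/kg across the stated dose range, with vehicle-injected controls. MES protection was scored 30 min post-dose, with n = 10 rats. ED50 was derived from the dose-response and reported with 95% confidence limits, in mg/kg and µmol/kg.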
# Rattus norvegicus [10] = test: Anticonvulsant activity was determined in rat supramaximal electroshock (MES) test within a dose range of 15-60 mg/kg after (sc) administration; type: functional; how it was run: as §8
# Rattus norvegicus [11] = test: Anticonvulsant activity in rat supramaximal electroshock (MES) test expressed as % rats protected at a dose of 12.5-50 mg/kg.; type: functional; how it was run: as §7
# Rattus norvegicus [12] = test: Anticonvulsant activity in rat supramaximal electroshock (MES) test expressed as % rats protected at a dose of 40 mg/kg.; type: functional; how it was run: as §7
# [13] = target: T2, Glutamate [NMDA] receptor (Homo sapiens) (UniProt Q05586+Q12879+Q13224+O15399+O60391+Q14957+Q8TCU5); settings: Cavia porcellus; 10e-5 M
# [14] = target: T2, Glutamate [NMDA] receptor (Homo sapiens); settings: Cavia porcellus; Plasma; 10e-5 M
# [15] = target: T1, Glutamate NMDA receptor (Rattus norvegicus); settings: 10e-5 M
# [16] = target: T1, Glutamate NMDA receptor (Rattus norvegicus); test: Binding affinity against PCP binding site associated with N-methyl-D-aspartate glutamate receptor from rat synaptic plasma membrane(SPM) determined using [3H]TCP as radioligand; settings: concentration not given here; how it was run: as §4
# Rattus norvegicus [17] = test: Anticonvulsant activity in rat supramaximal electroshock (MES) test expressed as % rats protected at a dose of 5-40 mg/kg.; type: functional; how it was run: as §7
# Rattus norvegicus [18] = test: Anticonvulsant activity in rat supramaximal electroshock (MES) test expressed as % rats protected at a dose of 25-100 mg/kg.; type: functional; how it was run: as §7
# Rattus norvegicus [19] = test: Anticonvulsant activity in rat supramaximal electroshock (MES) test within a dose range of 15-60 mg/kg administered subcutaneously; type: functional; settings: sc; how it was run: as §8
# Rattus norvegicus [20] = test: Anticonvulsant activity in rat supramaximal electroshock (MES) test expressed as % rats protected at a dose of 10 and 25 mg/kg.; type: functional; how it was run: as §7
# [21] = target: T1, Glutamate NMDA receptor (Rattus norvegicus); test: as §3; settings: concentration not given here
# How it was run: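 Rat brain (minus cerebellum) crude synaptic plasma membranes, washed repeatedly in 5 mM Tris-HCl pH 7.4; about 0.2 mg incubated with 5 nM [3H]TCP for 60 min at 23 °C, 0.5 mL final volume. Displacers tested at 10^-9–10^-5 M; cold PCP defines nonspecific binding. Bound ligand collected by filtration on PEI-soaked GF/B filters and counted by scintillation.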
# [22] = target: T1, Glutamate NMDA receptor (Rattus norvegicus); test: Binding affinity against PCP binding site associated with N-methyl-D-aspartate glutamate receptor from rat synaptic plasma membrane(SPM) determined using [3H]TCP as radioligand.;NA = No effect; settings: concentration not given here; how it was run: as §4
# Rattus norvegicus [23] = test: Anticonvulsant activity in rat supramaximal electroshock (MES) test expressed as % rats protected at a dose of 1.25-10 mg/kg.; type: functional; how it was run: as §7
# [24] = target: T2, Glutamate [NMDA] receptor (Homo sapiens); test: Binding affinity against dextromethorpin binding site associated with N-methyl-D-aspartate glutamate receptor from guinea pig microsomal pellet P3 determined using [3H]1 as radioligand.; settings: Cavia porcellus; target entry is the homologue from another species; concentration not given here; how it was run: as §6
# [25] = target: T2, Glutamate [NMDA] receptor (Homo sapiens); test: as §1; type: functional; settings: Cavia porcellus; target entry is the homologue from another species; concentration not given here; how it was run: as §2
# [26] = target: T1, Glutamate NMDA receptor (Rattus norvegicus); test: (§9) Binding affinity against glycine binding site associated with N-methyl-D-aspartate glutamate receptor from rat synaptic plasma membrane(SPM) determined using [3H]glycine as radioligand.;NA = No effect
# Rattus norvegicus [27] = test: Anticonvulsant activity in rat supramaximal electroshock (MES) test expressed as % rats protected at a dose of 2.5-50 mg/kg.; type: functional; how it was run: as §7
# Rattus norvegicus [28] = test: Anticonvulsant activity in rat supramaximal electroshock (MES) test expressed as % rats protected at a dose of 15-60 mg/kg.; type: functional; how it was run: as §7
# [29] = target: Glutamate [NMDA] receptor; test: Binding affinity against dextromethorpin binding site associated with N-methyl-D-aspartate glutamate receptor from guinea pig mitochondriall pellet P2 determined using [3H]1 as radioligand.; type: protein-complex assay, Cavia porcellus; how it was run: as §2
# Glutamate NMDA receptor [30] = test: as §9
# Rattus norvegicus [31] = test: Anticonvulsant activity in rat supramaximal electroshock (MES) test expressed as % rats protected at a dose of 2.5-10 mg/kg.; type: functional; how it was run: as §7
# [32] = target: Glutamate [NMDA] receptor; test: Binding affinity against dextromethorpin binding site associated with N-methyl-D-aspartate glutamate receptor from guinea pig microsomal pellet (P3) using [3H]1 as radioligand.; set-up: species or system Cavia porcellus; how it was run: as §6
# Glutamate NMDA receptor [33] = test: Binding affinity against dextromethorpin binding site associated with N-methyl-D-aspartate glutamate receptor from rat brain using [3H]1 as radioligand.; how it was run: as §5
# Glutamate NMDA receptor [34] = test: Binding affinity against glycine binding site associated with N-methyl-D-aspartate glutamate receptor from rat synaptic plasma membrane using [3H]glycine as radioligand.
# Rattus norvegicus [35] = test: Anticonvulsant activity in rat supramaximal electroshock (MES) test expressed as % rats protected at a dose of 50 mg/kg.; type: functional; how it was run: as §7
SMILES,IC50 [1] [nM],IC50 (Glutamate NMDA receptor [3]) [nM],IC50 [4] [nM],IC50 (Glutamate NMDA receptor [5]),ED50 (Rattus norvegicus [9]) [µmol/kg],other results
CN1CCC23CCCCC2C1Cc1ccc(N=C=S)cc13 (centres undefined),440,1500,170,Not Active,,inhibition ([2]; concentration not given here): 60%; Protection (Rattus norvegicus [6]): 0%
CN1CCC23CCCCC2C1Cc1ccc(N)cc13 (centres undefined),6400,,4400,Not Active,76,IC50 (Glutamate NMDA receptor [7]): 7800 nM; inhibition [8]: 45%; ED50 (Rattus norvegicus [10]): 25 mg/kg; Protection (Rattus norvegicus [11]): 100%
CN(C)c1ccc2c(c1)C13CCCCC1C(C2)N(C)CC3 (centres undefined),680,4400,1100,Not Active,,inhibition [2]: 45 µM; Protection (Rattus norvegicus [12]): 40%
C[C@]12N[C@H](Cc3ccccc31)c1ccccc12,,,,,,inhibition [13]: 19%; inhibition [14]: 20%; inhibition [15]: 42%
CCCCOc1ccc2c(c1)C13CCCCC1C(C2)N(C)CC3 (centres undefined),160,1500,100,Not Active,,inhibition [16]: 58%; Protection (Rattus norvegicus [17]): 40%
CNc1ccc2c(c1)C13CCCCC1C(C2)N(C)CC3 (centres undefined),480,3600,1300,Not Active,,inhibition ([2]; concentration not given here): 43%; Protection (Rattus norvegicus [18]): 0%
CCOc1ccc2c(c1)C13CCCCC1C(C2)N(C)CC3 (centres undefined),90,420,130,Not Active,17.4,inhibition [16]: 75%; ED50 (Rattus norvegicus [19]): 5.6 mg/kg; Protection (Rattus norvegicus [20]): 90%
CN(C)CCCN1c2ccccc2Sc2ccc(Cl)cc21 [CHLORPROMAZINE],1100,1300,600,Not Active,,inhibition [21]: 25%
CC(C)Oc1ccc2c(c1)C13CCCCC1C(C2)N(C)CC3 (centres undefined),150,880,120,Not Active,9.4,inhibition [22]: 59%; ED50 (Rattus norvegicus [19]): 3.9 mg/kg; Protection (Rattus norvegicus [23]): 90%
CN1CCC23CCCCC2C1Cc1ccc(Cl)cc13 (centres undefined),370,1100,210,Not Active,,IC50 (Glutamate NMDA receptor [7]): 5500 nM; Protection (Rattus norvegicus [6]): 10%
CN1CCC23CCCCC2C1Cc1ccc(Oc2nc(-c4ccccc4)nc4ccccc24)cc13 (centres undefined),,,,,,inhibition [24]: 50%; inhibition [25]: 25%; inhibition [8]: 19%; inhibition [26]: inactive; Protection (Rattus norvegicus [27]): 10%
COc1ccc2c(c1)C13CCCCC1C(C2)N(C)CC3 (stereo not drawn) [RACEMETHORPHAN],240,,490,Not Active,109,ED50 (Rattus norvegicus [19]): 38 mg/kg; Protection (Rattus norvegicus [28]): 70%
c1ccc(C2(N3CCCCC3)CCCCC2)cc1 [PHENCYCLIDINE],,,,,,IC50 (Glutamate NMDA receptor [7]): 180 nM
CN1CCC23CCCCC2C1Cc1ccccc13 (centres undefined),1700,1300,1000,Not Active,,inhibition ([2]; concentration not given here): 53%; Protection (Rattus norvegicus [18]): 0%
CN1CC[C@]23CCCC[C@H]2[C@H]1Cc1ccc(O)cc13 [LEVORPHANOL],,7700,2700,,12,IC50 (Glutamate NMDA receptor [7]): 1200 nM; IC50 [29]: 2500 nM; IC50 (Glutamate NMDA receptor [30]): Not Active; ED50 (Rattus norvegicus [19]): 5 mg/kg; Protection (Rattus norvegicus [31]): 90%
CN1CCC23CCCCC2C1Cc1ccc(OCc2ccccc2)cc13 (centres undefined),270,,,,,IC50 [32]: 150 nM; inhibition ([2]; concentration not given here): 39%; IC50 (Glutamate NMDA receptor [33]): 3100 nM; IC50 (Glutamate NMDA receptor [34]): Not Active; Protection (Rattus norvegicus [35]): 30%
